Results pooled from the literature.
Compare with care: the assays were run in different laboratories.
Effect on: cell growth or viability

The IC50 of `O=C(O)c1ccc(NCc2cccc([N+](=O)[O-])c2)cc1` is reported as > 100000 nM (NCI-H69; resazurin; 72 h).
The IC50 of `Cc1cc2c(C(N)=O)cccc2n1-c1nc2c(c(NCc3ccccc3)n1)CCCN2` is reported as 900 nM (RPMI-8226; ATP luminescence; 72 h).
`COc1cccc(CNc2ccc(C(=O)O)cc2)c1OC` gave an IC50 of > 100000 nM (NCI-H69; resazurin; 72 h).
`CC(C)(C)c1cnc(CSc2cnc(NC(=O)C3CCN(C(=O)CCCCCCCCCN4Cc5cc6c(cc5C4)C(=O)N(C4CCC(=O)NC4=O)C6=O)CC3)s2)o1` (stereo not drawn) has an IC50 of 71.7 nM (TC-71; MTT; 72 h).
With `CSc1ccc(CNc2ccc(C(=O)O)cc2)cc1` the IC50 was > 100000 nM (NCI-H69; resazurin; 72 h).
`C=CCn1c(=O)c2cnc(Nc3ccc(N4CCN(C)CC4)cc3)nc2n1-c1ccc2c(n1)[C@@](O)(CC)CC2` gave an IC50 of 295 nM (OVCAR-3; ATP luminescence; 72 h).
For `O=C(O)c1ccc(NCc2ccc(Cl)cc2)cc1`, the IC50 was > 100000 nM (NCI-H69; resazurin; 72 h).
`CC(C)(C)c1cnc(CSc2cnc(NC(=O)C3CCNCC3)s2)o1` gave an IC50 of 48.9 nM (TC-71; MTT; 72 h).
With `O=C(O)c1ccc(NCc2ccc(Br)cc2)cc1` the IC50 was > 100000 nM (NCI-H69; resazurin; 72 h).
`CC(C)(C)NS(=O)(=O)c1cccc(C(=O)N2CC3(CCC4(CC4)CC3)c3cc(NS(C)(=O)=O)ccc32)c1` gave an IC50 of 11 nM (OVCAR-3; 7 days).
`COc1ccc2c(c1)OC1=C(C(=O)CC(C)(C)C1)C2c1c(C(=O)O)[nH]c2ccccc12` (stereo not drawn) has an IC50 of 24.5 µg/mL (3T3-L1; MTT; 72 h).
`Cc1cc2c(C(=O)O)cccc2n1-c1nc2c(c(NCc3ccccc3)n1)CCCN2` gave an IC50 of 800 nM (RPMI-8226; ATP luminescence; 72 h).
`CN1C(=O)CCC(N2C(=O)c3cc4c(cc3C2=O)CN(CCCCCCCC(=O)N2CCC(C(=O)Nc3ncc(SCc5ncc(C(C)(C)C)o5)s3)CC2)C4)C1=O` (stereo not drawn) has an IC50 of > 1000 nM (TC-71; MTT; 72 h).
With `Cc1cc2c(C(N)=O)cccc2n1-c1nc2c(c(NCc3ccccc3O)n1)CCCN2` the IC50 was 9800 nM (RPMI-8226; ATP luminescence; 72 h).
`CC(C)(C)c1cnc(CSc2cnc(NC(=O)C3CCN(C(=O)CCOCCN4Cc5cc6c(cc5C4)C(=O)N(C4CCC(=O)NC4=O)C6=O)CC3)s2)o1` (stereo not drawn) has an IC50 of 8.93 nM (TC-71; MTT; 72 h).
`Cc1cc2c(C(N)=O)cccc2n1-c1nc2c(c(OCc3ccccc3)n1)CCCN2` gave an IC50 of 4500 nM (RPMI-8226; ATP luminescence; 72 h).
`COc1cccc(CNc2ccc(C(=O)O)cc2)c1O` gave an IC50 of > 100000 nM (NCI-H69; resazurin; 72 h).
With `CONC(=O)c1cccc2c1cc(C)n2-c1nc2c(c(NCc3ccccc3)n1)CCCN2` the IC50 was 500 nM (RPMI-8226; ATP luminescence; 72 h).
For `CC(C)(C)c1cnc(CSc2cnc(NC(=O)C3CCN(C(=O)CCCCCCCN4Cc5cc6c(cc5C4)C(=O)N(C4CCC(=O)NC4=O)C6=O)CC3)s2)o1` (stereo not drawn), the IC50 was 8.52 nM (TC-71; MTT; 72 h).
`Cc1cc2c(C(N)=O)cccc2n1-c1nc(NCc2ccccc2)c2c(n1)NC(C)CC2` (stereo not drawn) gave an IC50 of 1300 nM (RPMI-8226; ATP luminescence; 72 h).
`CC(C)(C)c1cnc(CSc2cnc(NC(=O)C3CCN(CC(=O)NCCOCCOCCOCCNc4cccc5c4C(=O)N(C4CCC(=O)NC4=O)C5=O)CC3)s2)o1` (stereo not drawn) gave an IC50 of 21.6 nM (TC-71; MTT; 72 h).
